# Data from ChEMBL document CHEMBL1137710, “Synthesis and in vitro antitumor activity of new quinoxaline derivatives” (2009).
# Assays:
# Type in all cases: functional
# NCI-H522 = experiment: Growth inhibition of human NCI-H522 cells after 48 hrs by sulforhodamine B assay; settings: NCI-H522, 48 h
# Outline: (§1)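 NCI 60-human-tumor-cell-line panel, with compounds tested over a 5-log dose range. Values are taken from dose-response curves as log10 molar concentrations: GI50 is 50% net growth inhibition, TGI is total growth inhibition, and LC50 is 50% net cell death.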
# NCI/ADR-RES = experiment: Growth inhibition of human NCI/ADR-RES cells after 48 hrs by sulforhodamine B assay; outline: as §1
# 786-0 = experiment: Growth inhibition of human 786-0 cells after 48 hrs by sulforhodamine B assay; settings: 786-0, 48 h; outline: as §1
# TK-10 = experiment: Growth inhibition of human TK10 cells after 48 hrs by sulforhodamine B assay; settings: TK-10, 48 h
# Outline: (§2)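 Run in the NCI 60-human-tumour-cell-line panel, tested over a 5-log dose range. Dose–response curves gave three values per cell line, each as a log10 molar concentration: GI50 (50% inhibition of net cell growth), TGI (total inhibition of net growth) and LC50 (50% net cell death). The mean graph midpoint is the arithmetic mean over all lines, with insensitive lines entered at the highest concentration tested.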
# A549 = experiment: Growth inhibition of human A549 cells after 48 hrs by sulforhodamine B assay; settings: A549, 48 h; outline: as §1
# M14 = experiment: Growth inhibition of human M14 cells after 48 hrs by sulforhodamine B assay; settings: M14, 48 h; outline: as §1
# UACC-257 = experiment: Growth inhibition of human UACC257 cells after 48 hrs by sulforhodamine B assay; settings: UACC-257, 48 h; outline: as §2
# HL-60(TB) = experiment: Growth inhibition of human HL-60(TB) cells after 48 hrs by sulforhodamine B assay; settings: HL-60, 48 h
# Outline: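 Tested only on compounds active in a three-line prescreen, in the NCI 60-human-tumour-cell-line panel over a 5-log dose range. Values come from dose–response curves as log10 molar GI50, the concentration inhibiting 50% net cell growth. Log10 TGI (total growth inhibition) and log10 LC50 (50% net cell death) were derived too. Mean graph midpoints include insensitive lines at the highest concentration tested.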
# HOP-62 = experiment: Growth inhibition of human HOP62 cells after 48 hrs by sulforhodamine B assay; settings: HOP-62, 48 h; outline: as §1
# NCI-H322M = experiment: Growth inhibition of human NCI-H322M cells after 48 hrs by sulforhodamine B assay; outline: as §1
# OVCAR-5 = experiment: Growth inhibition of human OVCAR5 cells after 48 hrs by sulforhodamine B assay; settings: OVCAR-5, 48 h; outline: as §1
# UO-31 = experiment: Growth inhibition of human UO31 cells after 48 hrs by sulforhodamine B assay; settings: UO-31, 48 h; outline: as §2
# OVCAR-3 = experiment: Growth inhibition of human OVCAR-3 cells after 48 hrs by sulforhodamine B assay; settings: OVCAR-3, 48 h; outline: as §1
# COLO 205 = experiment: Growth inhibition of human COLO205 cells after 48 hrs by sulforhodamine B assay; settings: COLO 205, 48 h; outline: as §1
# NCI-H23 = experiment: Growth inhibition of human NCI-H23 cells after 48 hrs by sulforhodamine B assay; settings: NCI-H23, 48 h; outline: as §1
# U-251 = experiment: Growth inhibition of human U251 cells after 48 hrs by sulforhodamine B assay; settings: U-251, 48 h; outline: as §2
# MDA-MB-435 = experiment: Growth inhibition of human MDA-MB-435 cells after 48 hrs by sulforhodamine B assay; settings: MDA-MB-435, 48 h; outline: as §1
# K562 = experiment: Growth inhibition of human K562 cells after 48 hrs by sulforhodamine B assay; settings: K562, 48 h; outline: as §1
# SF-295 = experiment: Growth inhibition of human SF295 cells after 48 hrs by sulforhodamine B assay; settings: SF-295, 48 h; outline: as §1
# [1] = Growth inhibition of human […] cells after 48 hrs by sulforhodamine B assay; outline: as §1
# MDA-MB-231 = experiment: Growth inhibition of human MDA-MB-231 cells after 48 hrs by sulforhodamine B assay; settings: MDA-MB-231, 48 h; outline: as §1
# HCT-116 = experiment: Growth inhibition of human HCT116 cells after 48 hrs by sulforhodamine B assay; settings: HCT-116, 48 h; outline: as §1
# CAKI-1 = experiment: Growth inhibition of human Caki1 cells after 48 hrs by sulforhodamine B assay; settings: CAKI-1, 48 h; outline: as §1
# SW-620 = experiment: Growth inhibition of human SW620 cells after 48 hrs by sulforhodamine B assay; settings: SW-620, 48 h; outline: as §2
# SK-OV-3 = experiment: Growth inhibition of human SKOV3 cells after 48 hrs by sulforhodamine B assay; settings: SK-OV-3, 48 h; outline: as §1
# OVCAR-4 = experiment: Growth inhibition of human OVCAR4 cells after 48 hrs by sulforhodamine B assay; settings: OVCAR-4, 48 h; outline: as §1
# OVCAR-8 = experiment: Growth inhibition of human OVCAR8 cells after 48 hrs by sulforhodamine B assay; settings: OVCAR-8, 48 h; outline: as §1
# SNB-19 = experiment: Growth inhibition of human SNB19 cells after 48 hrs by sulforhodamine B assay; settings: SNB-19, 48 h; outline: as §2
# [2] = read-out: pLC50 (the source's name) (converted)
structure (smiles),measurement,setting,value
COc1ccc(Oc2nc3cc(N)cc(N)c3nc2-c2ccccc2)cc1,GI50,NCI-H522,31.6 µM
same,LC50,NCI-H522,> 100 µM
same,TGI,NCI-H522; read-out: pTGI (converted),> 100 µM
same,GI50,NCI/ADR-RES,60.3 µM
same,CC50,NCI/ADR-RES; [2],> 100 µM
same,TGI,NCI/ADR-RES; read-out: pTGI (converted),> 100 µM
same,GI50,786-0,24.5 µM
same,CC50,786-0; [2],> 100 µM
same,TGI,786-0; read-out: pTGI (converted),> 100 µM
same,GI50,TK-10,53.7 µM
same,CC50,TK-10; [2],> 100 µM
same,TGI,TK-10; read-out: pTGI (converted),> 100 µM
same,GI50,A549,37.2 µM
same,LC50,A549,> 100 µM
same,TGI,A549; read-out: pTGI (converted),> 100 µM
same,GI50,M14,> 100 µM
same,CC50,M14; [2],> 100 µM
same,TGI,M14; read-out: pTGI (converted),> 100 µM
same,GI50,UACC-257,> 100 µM
same,CC50,UACC-257; [2],> 100 µM
same,TGI,UACC-257; read-out: pTGI (converted),> 100 µM
same,GI50,HL-60(TB),15.5 µM
same,LC50,HL-60(TB),> 100 µM
same,TGI,HL-60(TB); read-out: pTGI (converted),> 100 µM
same,GI50,HOP-62,19.5 µM
same,LC50,HOP-62,87.1 µM
same,TGI,HOP-62; read-out: pTGI (converted),40.7 µM
same,GI50,NCI-H322M,> 100 µM
same,LC50,NCI-H322M,> 100 µM
same,TGI,NCI-H322M; read-out: pTGI (converted),> 100 µM
same,GI50,OVCAR-5,95.5 µM
same,CC50,OVCAR-5; [2],> 100 µM
same,TGI,OVCAR-5; read-out: pTGI (converted),> 100 µM
same,GI50,UO-31,28.2 µM
same,CC50,UO-31; [2],> 100 µM
same,TGI,UO-31; read-out: pTGI (converted),> 100 µM
same,GI50,OVCAR-3,14.8 µM
same,CC50,OVCAR-3; [2],> 100 µM
same,TGI,OVCAR-3; read-out: pTGI (converted),72.4 µM
same,GI50,COLO 205,> 100 µM
same,LC50 (50% net cell kill),COLO 205,> 100 µM
same,TGI,COLO 205; read-out: pTGI (converted),> 100 µM
same,GI50,NCI-H23,25.1 µM
same,LC50 (50% net cell kill concentration),NCI-H23,> 100 µM
same,TGI,NCI-H23; read-out: pTGI (converted),> 100 µM
same,GI50,U-251,26.3 µM
same,LC50 (50% net cell kill),U-251,> 100 µM
same,TGI,U-251; read-out: pTGI (converted),> 100 µM
same,GI50,MDA-MB-435,40.7 µM
same,CC50,MDA-MB-435; [2],> 100 µM
same,TGI,MDA-MB-435; read-out: pTGI (converted),> 100 µM
same,GI50,K562,26.3 µM
same,LC50,K562,> 100 µM
same,TGI,K562; read-out: pTGI (converted),> 100 µM
same,GI50,SF-295,23.4 µM
same,LC50 (50% net cell kill),SF-295,> 100 µM
same,TGI,SF-295; read-out: pTGI (converted),52.5 µM
same,GI50,[1],10.5 µM
same,LC50,[1],> 100 µM
same,TGI,[1]; read-out: pTGI (converted),70.8 µM
same,GI50,MDA-MB-231,20.4 µM
same,CC50,MDA-MB-231; [2],> 100 µM
same,TGI,MDA-MB-231; read-out: pTGI (converted),64.6 µM
same,GI50,HCT-116,28.8 µM
same,LC50 (concentration causing 50% net cell death),HCT-116,> 100 µM
same,TGI,HCT-116; read-out: pTGI (converted),75.9 µM
same,GI50,CAKI-1,79.4 µM
same,CC50,CAKI-1; [2],> 100 µM
same,TGI,CAKI-1; read-out: pTGI (converted),> 100 µM
same,GI50,SW-620,89.1 µM
same,CC50,SW-620; [2],> 100 µM
same,TGI,SW-620; read-out: pTGI (converted),> 100 µM
same,GI50,SK-OV-3,25.7 µM
same,CC50,SK-OV-3; [2],> 100 µM
same,TGI,SK-OV-3; read-out: pTGI (converted),55 µM
same,GI50,OVCAR-4,3.72 µM
same,CC50,OVCAR-4; [2],> 100 µM
same,TGI,OVCAR-4; read-out: pTGI (converted),24.5 µM
same,GI50,OVCAR-8,32.4 µM
same,CC50,OVCAR-8; [2],> 100 µM
same,TGI,OVCAR-8; read-out: pTGI (converted),> 100 µM
same,GI50,SNB-19,64.6 µM
same,LC50,SNB-19,> 100 µM
same,TGI,SNB-19; read-out: pTGI (converted),> 100 µM
